Laboratory results: ChEMBL document CHEMBL4402517, “Rational modification of Mannich base-type derivatives as novel antichagasic compounds: Synthesis, in vitro and in vivo evaluation” (Bioorg Med Chem, 2019)
Active and inactive are the calls of the source. The calls are words filed in the database; no cut-off is given here.

Key:
[1] = tested on: Trypanosoma cruzi; assay: (§1) Antitrypanosomal activity against Trypanosoma cruzi MHOM/Pe/2011/Arequipa;DTU 5 bloodstream trypomastigote infected in BALB/c mouse assessed as parasite-free spleen in chronic phase at 20 mg/kg/day, po administered for 5 consecutive days starting from day 70 post infection followed by cyclophosphamide induced immunosuppression on day 80 post infection measured after day 100 post infection by PCR method relative to control; format: functional
Method in brief: (§2)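 Female BALB/c mice (10–12 weeks, three per group) were infected i.p. with 5 × 10^5 Arequipa bloodstream trypomastigotes. Dosing was oral, 20 mg/kg/day for 5 days, as a suspension in 5% DMSO/0.5% HPMC. Cyclophosphamide 200 mg/kg i.p. was given at day 80 pi. At necropsy (day 100) tissues were tested by PCR on the splice leader region (primers TC/TC1, 300 bp). Scored as x/3 mice positive.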

[2] = tested on: Trypanosoma cruzi; assay: Trypanocidal activity against Trypanosoma cruzi TINF/CH/1956/Tulahuen;DTU 6 trypomastigote forms infected in BALB/c albino mouse measured after 24 hrs by Neubauer chamber method; conditions: TINF/CH/1956/Tulahuen;DTU 6, 24 h
[3] = Selectivity index, ratio of IC50 for African green monkey Vero cells to IC50 for Trypanosoma cruzi TINF/CH/1956/Tulahuen;DTU 6 trypomastigote forms; format: toxicity; conditions: read-out: Selectivity Index
Method in brief: (§3)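 Bloodstream trypomastigotes were taken from BALB/c mice by cardiac puncture and diluted in RPMI with 10% FBS at 2 × 10^6/mL. They were incubated with 3.1–50.0 µM for 24 h at 37 °C in 5% CO2 and counted in a Neubauer chamber. Triplicate, at least three experiments; nonlinear regression.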

[4] = tested on: Trypanosoma cruzi; assay: Antitrypanosomal activity against Trypanosoma cruzi MHOM/Pe/2011/Arequipa;DTU 5 epimastigote assessed as effect on D-lactate excretion at IC50 after 72 hrs by H NMR method relative to control; format: functional, organism-based
Method in brief: (§4)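 Cells were spun at 800 × g for 10 min and culture supernatants analysed by 1H NMR. Catabolite peaks were expressed as % variation versus untreated parasites.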

[5] = tested on: Trypanosoma cruzi; assay: as §1, with “bone marrow” for “spleen”, “acute” for “chronic”, “8” for “70”; format: functional; method in brief: as §2
[6] = Selectivity index, ratio of IC50 for African green monkey Vero cells to IC50 for Trypanosoma cruzi MHOM/Pe/2011/Arequipa; DTU 5 amastigote forms; format: toxicity; conditions: read-out: Selectivity Index
Method in brief: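 Vero cells (1 × 10^4/well) were infected with trypomastigotes at MOI 10:1 for 24 h and washed with PBS. They were then exposed to 3.1–50 µM for 72 h at 37 °C in 5% CO2, and amastigotes were counted after Giemsa staining. Triplicates in two determinations; nonlinear regression.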

[7] = (§5) Toxicity in BALB/c mouse infected with Trypanosoma cruzi MHOM/Pe/2011/Arequipa;DTU 5 bloodstream trypomastigote assessed as increase in serum alanine aminotransferase level in acute phase at 20 mg/kg/day, po administered for 5 consecutive days starting from day 8 post infection and measured at day 14 post infection by biochemical analysis relative to control; format: organism-based; conditions: in vivo
Method in brief: (§6)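 Female BALB/c mice (10–12 weeks, 14–20 g; groups of three) were infected i.p. with 5 × 10^5 Arequipa bloodstream trypomastigotes. Dosing was oral at 20 mg/kg/day for 5 days, from day 8 pi (acute) or day 70 pi (chronic), as a 2 mg/ml suspension in 5% DMSO/0.5% HPMC; controls received vehicle. Cyclophosphamide 200 mg/kg i.p. was given at day 80 pi. Serum was collected 2 days post-treatment and at necropsy by cardiac puncture and compared with infected untreated controls.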

[8] = tested on: Trypanosoma cruzi; assay: as §1, with “adipose tissue” for “spleen”, “acute” for “chronic”, “8” for “70”; format: functional; method in brief: as §2
[9] = as §5, with “decrease” for “increase”, “lactate dehydrogenase” for “alanine aminotransferase”, “mg/kg/day,po” for “mg/kg/day, po”; format: organism-based; parameters: scale not given: the % may be the effect or the level left; conditions: in vivo; method in brief: as §6
[10] = (§7) Toxicity in BALB/c mouse infected with Trypanosoma cruzi MHOM/Pe/2011/Arequipa;DTU 5 bloodstream trypomastigote assessed as decrease in serum creatine kinase muscle to brain ratio level in chronic phase at 20 mg/kg/day, po administered for 5 consecutive days starting from day 70 post infection and measured at day 76 post infection relative to control; format: organism-based; parameters: scale not given: the % may be the effect or the level left; conditions: in vivo; method in brief: as §6
[11] = as §7, with “lactate dehydrogenase” for “creatine kinase muscle to brain ratio”; format: organism-based; parameters: scale not given: the % may be the effect or the level left; conditions: in vivo; method in brief: as §6
[12] = as §5, with “decrease” for “increase”, “urea” for “alanine aminotransferase”; format: organism-based; parameters: scale not given: the % may be the effect or the level left; conditions: in vivo; method in brief: as §6
[13] = tested on: Trypanosoma cruzi; assay: Antitrypanosomal activity against Trypanosoma cruzi MHOM/Pe/2011/Arequipa;DTU 5 epimastigote assessed as effect on acetate excretion at IC50 after 72 hrs by H NMR method relative to control; format: functional, organism-based; method in brief: as §4
[14] = tested on: Trypanosoma cruzi; assay: Trypanocidal activity against Trypanosoma cruzi trypomastigote form infected in African green monkey Vero cells measured after 48 hrs by resazurin dye based assay; format: functional, organism-based
[15] = tested on: Trypanosoma cruzi; assay: Antitrypanosomal activity against Trypanosoma cruzi MHOM/Pe/2011/Arequipa;DTU 5 bloodstream trypomastigotes infected in BALB/c mouse assessed as reduction in serum Ig-G level in acute phase at 20 mg/kg/day, po administered for 5 consecutive days starting from day 8 post infection and measured at day 79 post infection by ELISA; format: functional, organism-based
Method in brief: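 Sera came from infected BALB/c mice (three per group) dosed orally at 20 mg/kg/day for 5 days. Sampling points: 2 days after treatment, the day before immunosuppression (acute only) and necropsy day. Anti-T. cruzi IgG was measured by indirect ELISA using parasite Fe-SOD as antigen, read as OD at 492 nm.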

[16] = Selectivity index, ratio of IC50 for African green monkey Vero cells to IC50 for Trypanosoma cruzi IRHOD/CO/2008/SN3;DTU 1 trypomastigote forms; format: toxicity; conditions: read-out: Selectivity Index; method in brief: as §3
[17] = tested on: Trypanosoma cruzi; assay: Antitrypanosomal activity against Trypanosoma cruzi MHOM/Pe/2011/Arequipa;DTU 5 epimastigote assessed as change in RNA level at IC50 measured after 72 hrs by acridine orange staining based flow cytometry relative to control; format: functional
Method in brief: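 They were stained with rhodamine 123 or acridine orange and analysed by flow cytometry. Index of variation = (TM−CM)/CM, from median fluorescence of treated (TM) and untreated (CM) parasites.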

[18] = tested on: Trypanosoma cruzi; assay: as §1, with “brain” for “spleen”, “acute” for “chronic”, “8” for “70”; format: functional; method in brief: as §2
[19] = tested on: Trypanosoma cruzi; assay: Antitrypanosomal activity against Trypanosoma cruzi MHOM/Pe/2011/Arequipa;DTU 5 epimastigote assessed as effect on ethanol excretion at IC50 after 72 hrs by H NMR method relative to control; format: functional, organism-based; method in brief: as §4
[20] = tested on: Trypanosoma cruzi; assay: as §1, with “heart” for “spleen”, “acute” for “chronic”, “8” for “70”; format: functional; method in brief: as §2
[21] = tested on: Trypanosoma cruzi; assay: as §1, with “brain” for “spleen”; format: functional; method in brief: as §2
[22] = as §7, with “infection” for “infection and”, “measured on” for “measured at”, “day 100” for “day 76”; format: organism-based; parameters: scale not given: the % may be the effect or the level left; conditions: in vivo; method in brief: as §6

SMILES	Activity [1]	IC50 [2]	selectivity ratio [3]	Activity [4]	Activity [5]	selectivity ratio [6]	Activity [7]	Activity [8]	Activity [9]	Activity [10]	Activity [11]	Activity [12]	Activity [13]	IC50 [14]	Activity [15]	selectivity ratio [16]	Activity [17]	Activity [18]	Activity [19]	Activity [20]	also measured
O=C(CCN1CCN(c2ccc(Cl)cc2)CC1)c1ccc(O)cc1	63%	2.1 µM	49.6	Active	50%	20.4	> 40%	50%	<= 20%	<= 30%	<= 10%	<= 10%	Active	6.8 µM	Active	50.9	-5.1%	50%	Active	50%	Activity [21]: 63%; Activity [22]: <= 20%
O=C(Cn1ccnc1[N+](=O)[O-])NCc1ccccc1 [BENZNIDAZOLE]	38%	6.7 µM	> 29.9	Active	25%	> 67.2	> 40%	25%	<= 10%	<= 30%	<= 10%	<= 30%	Active	4.1 µM	Active	> 6	-4.7%	25%	Active	25%	Activity [21]: 38%; Activity [22]: <= 10%
O=C(CCN1CCN(c2ccc(C(F)(F)F)cc2)CC1)c1ccc(O)cc1	50%	2.3 µM	45.7	Active	13%	17.4	> 40%	13%	<= 20%	<= 30%	<= 20%	<= 10%	Active	9.4 µM	Active	51	-4.2%	13%	Active	13%	Activity [21]: 50%; Activity [22]: <= 30%
